ChEMBL document CHEMBL1126297, “Synthesis and evaluation of analogues of (Z)-1-(4-methoxyphenyl)-2-(3,4,5-trimethoxyphenyl)ethene as potential cytotoxic and antimitotic agents” (J Med Chem, 1992)

Test system: MCF7
Assay: Cytotoxicity against human MCF-7 breast cancer cell line.
Assay type: functional
Settings: read-out: ED50 (the source's name)
Summary of the method: (§1)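 MTT colorimetric assay run in the Purdue Cell Culture Laboratory. Poorly water-soluble compounds were serially diluted in DMSO and added as 0.5 μL aliquots per well. Cells were incubated with compound for 6 days before MTT was added. […] The reported ED50 is the mean of two determinations.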

SMILES | EC50 [µM]
COC(=O)/C(=C/c1cccc(OC)c1)c1cc(OC)c(OC)c(OC)c1 | 1.3
COc1cc(CCc2ccc(SC)cc2)cc(OC)c1OC | 0.2
CCN(CC)CCOc1ccc(CCc2cc(OC)c(OC)c(OC)c2)cc1 | 4.3
COc1ccc(/C=C\c2cc(OC)cc(OC)c2)cc1 [8Z-3,4',5-TRIMETHOXYSTILBENE] | 0.16
COC(=O)C(Cc1cc(OC)c(OC)c(OC)c1)c1ccc(OC)cc1 (configuration not stated) | > 25
CCCOc1ccc(/C=C\c2cc(OC)c(OC)c(OC)c2)cc1 | 0.66
COc1ccc2ccc3cc(OC)c(OC)c(OC)c3c2c1 | > 25
COC(=O)/C(=C/c1ccc(OC)cc1)c1cc(OC)c(OC)c(OC)c1 | 2
COc1cc(/C=C/c2ccc(C(C)(C)C)cc2)cc(OC)c1OC | > 25
COc1ccc(CCc2cc(OC)c(OC)c(OC)c2)cc1 | 1.6
COc1ccc(/C=C(/C(=O)O)c2cc(OC)c(OC)c(OC)c2)cc1 | 12.8
COc1ccc(C(=O)c2cc(OC)c(OC)c(OC)c2)cc1 | 1.5
COc1cc(/C=C\c2ccc(C(C)(C)C)cc2)cc(OC)c1OC | 1.57
CCc1ccc(/C=C/c2cc(OC)c(OC)c(OC)c2)cc1 | 1.2
COc1ccc2c(ccc3cc(OC)c(OC)c(OC)c32)c1 | > 25
COc1ccc(/C=C/c2cc(OC)c(OC(C)=O)c(OC)c2)cc1 | 19.4
CCN(CC)CCOC(=O)/C(=C/c1cccc(OC)c1)c1cc(OC)c(OC)c(OC)c1 | 10.4

Test system: MLM
Assay: Cytotoxicity against human MLM melanoma cell line.
Assay type: functional
Settings: read-out: ED50 (the source's name)
Summary of the method: as §1

SMILES | EC50 [µM]
COC(=O)/C(=C/c1cccc(OC)c1)c1cc(OC)c(OC)c(OC)c1 | 15.5
COc1cc(CCc2ccc(SC)cc2)cc(OC)c1OC | 1.3
CCN(CC)CCOc1ccc(CCc2cc(OC)c(OC)c(OC)c2)cc1 | > 25
COc1ccc(/C=C\c2cc(OC)cc(OC)c2)cc1 [8Z-3,4',5-TRIMETHOXYSTILBENE] | 0.098
COC(=O)C(Cc1cc(OC)c(OC)c(OC)c1)c1ccc(OC)cc1 (configuration not stated) | > 25
CCCOc1ccc(/C=C\c2cc(OC)c(OC)c(OC)c2)cc1 | 0.065
COc1ccc2ccc3cc(OC)c(OC)c(OC)c3c2c1 | > 25
COC(=O)/C(=C/c1ccc(OC)cc1)c1cc(OC)c(OC)c(OC)c1 | 9.6
COc1cc(/C=C/c2ccc(C(C)(C)C)cc2)cc(OC)c1OC | > 25
COc1ccc(CCc2cc(OC)c(OC)c(OC)c2)cc1 | 1.8
COc1ccc(/C=C(/C(=O)O)c2cc(OC)c(OC)c(OC)c2)cc1 | > 25
COc1ccc(C(=O)c2cc(OC)c(OC)c(OC)c2)cc1 | 1.3
COc1cc(/C=C\c2ccc(C(C)(C)C)cc2)cc(OC)c1OC | 4.32
CCc1ccc(/C=C/c2cc(OC)c(OC)c(OC)c2)cc1 | 0.22
COc1ccc2c(ccc3cc(OC)c(OC)c(OC)c32)c1 | > 25
COc1ccc(/C=C/c2cc(OC)c(OC(C)=O)c(OC)c2)cc1 | 21
CCN(CC)CCOC(=O)/C(=C/c1cccc(OC)c1)c1cc(OC)c(OC)c(OC)c1 | > 25

Test system: SK-MEL-5
Assay: Compound was evaluated for cytotoxicity against human SKMEL-5 melanoma cell line.
Assay type: functional
Settings: read-out: ED50 (the source's name)
Summary of the method: as §1

SMILES | EC50 [µM]
COC(=O)/C(=C/c1cccc(OC)c1)c1cc(OC)c(OC)c(OC)c1 | 1.5
COc1cc(CCc2ccc(SC)cc2)cc(OC)c1OC | 0.24
CCN(CC)CCOc1ccc(CCc2cc(OC)c(OC)c(OC)c2)cc1 | 8.5
COc1ccc(/C=C\c2cc(OC)cc(OC)c2)cc1 [8Z-3,4',5-TRIMETHOXYSTILBENE] | 0.42
COC(=O)C(Cc1cc(OC)c(OC)c(OC)c1)c1ccc(OC)cc1 (configuration not stated) | > 25
CCCOc1ccc(/C=C\c2cc(OC)c(OC)c(OC)c2)cc1 | 0.014
COc1ccc2ccc3cc(OC)c(OC)c(OC)c3c2c1 | 12.5
COC(=O)/C(=C/c1ccc(OC)cc1)c1cc(OC)c(OC)c(OC)c1 | 6.4
COc1cc(/C=C/c2ccc(C(C)(C)C)cc2)cc(OC)c1OC | > 25
COc1ccc(CCc2cc(OC)c(OC)c(OC)c2)cc1 | 1.4
COc1ccc(/C=C(/C(=O)O)c2cc(OC)c(OC)c(OC)c2)cc1 | 9.1
COc1ccc(C(=O)c2cc(OC)c(OC)c(OC)c2)cc1 | 1.2
COc1cc(/C=C\c2ccc(C(C)(C)C)cc2)cc(OC)c1OC | 0.21
CCc1ccc(/C=C/c2cc(OC)c(OC)c(OC)c2)cc1 | 0.17
COc1ccc2c(ccc3cc(OC)c(OC)c(OC)c32)c1 | > 25
COc1ccc(/C=C/c2cc(OC)c(OC(C)=O)c(OC)c2)cc1 | 10.2
CCN(CC)CCOC(=O)/C(=C/c1cccc(OC)c1)c1cc(OC)c(OC)c(OC)c1 | 6.7

Test system: A549
Assay: Compound was evaluated for cytotoxicity against human A-549 non-small cell lung cancer cell line.
Assay type: functional
Settings: read-out: ED50 (the source's name)
Summary of the method: as §1

SMILES | EC50 [µM]
COC(=O)/C(=C/c1cccc(OC)c1)c1cc(OC)c(OC)c(OC)c1 | 1.3
COc1cc(CCc2ccc(SC)cc2)cc(OC)c1OC | 0.15
CCN(CC)CCOc1ccc(CCc2cc(OC)c(OC)c(OC)c2)cc1 | 6.8
COc1ccc(/C=C\c2cc(OC)cc(OC)c2)cc1 [8Z-3,4',5-TRIMETHOXYSTILBENE] | 0.13
COC(=O)C(Cc1cc(OC)c(OC)c(OC)c1)c1ccc(OC)cc1 (configuration not stated) | > 25
CCCOc1ccc(/C=C\c2cc(OC)c(OC)c(OC)c2)cc1 | 0.039
COc1ccc2ccc3cc(OC)c(OC)c(OC)c3c2c1 | > 25
COC(=O)/C(=C/c1ccc(OC)cc1)c1cc(OC)c(OC)c(OC)c1 | 1.1
COc1cc(/C=C/c2ccc(C(C)(C)C)cc2)cc(OC)c1OC | > 25
COc1ccc(CCc2cc(OC)c(OC)c(OC)c2)cc1 | 1.8
COc1ccc(/C=C(/C(=O)O)c2cc(OC)c(OC)c(OC)c2)cc1 | 13.9
COc1ccc(C(=O)c2cc(OC)c(OC)c(OC)c2)cc1 | 1.1
COc1cc(/C=C\c2ccc(C(C)(C)C)cc2)cc(OC)c1OC | 1.02
CCc1ccc(/C=C/c2cc(OC)c(OC)c(OC)c2)cc1 | 0.13
COc1ccc2c(ccc3cc(OC)c(OC)c(OC)c32)c1 | > 25
COc1ccc(/C=C/c2cc(OC)c(OC(C)=O)c(OC)c2)cc1 | 16.4
CCN(CC)CCOC(=O)/C(=C/c1cccc(OC)c1)c1cc(OC)c(OC)c(OC)c1 | 7.7

Test system: HT-29
Assay: Cytotoxicity against human HT-29 colon cell line.
Assay type: functional
Settings: read-out: ED50 (the source's name)
Summary of the method: as §1

SMILES | EC50 [µM]
COC(=O)/C(=C/c1cccc(OC)c1)c1cc(OC)c(OC)c(OC)c1 | 0.7
COc1cc(CCc2ccc(SC)cc2)cc(OC)c1OC | 0.4
CCN(CC)CCOc1ccc(CCc2cc(OC)c(OC)c(OC)c2)cc1 | 5.2
COc1ccc(/C=C\c2cc(OC)cc(OC)c2)cc1 [8Z-3,4',5-TRIMETHOXYSTILBENE] | 0.34
COC(=O)C(Cc1cc(OC)c(OC)c(OC)c1)c1ccc(OC)cc1 (configuration not stated) | > 25
CCCOc1ccc(/C=C\c2cc(OC)c(OC)c(OC)c2)cc1 | 0.028
COc1ccc2ccc3cc(OC)c(OC)c(OC)c3c2c1 | 1.1
COC(=O)/C(=C/c1ccc(OC)cc1)c1cc(OC)c(OC)c(OC)c1 | 0.5
COc1cc(/C=C/c2ccc(C(C)(C)C)cc2)cc(OC)c1OC | > 25
COc1ccc(CCc2cc(OC)c(OC)c(OC)c2)cc1 | 2.5
COc1ccc(/C=C(/C(=O)O)c2cc(OC)c(OC)c(OC)c2)cc1 | 8.4
COc1ccc(C(=O)c2cc(OC)c(OC)c(OC)c2)cc1 | 1.3
COc1cc(/C=C\c2ccc(C(C)(C)C)cc2)cc(OC)c1OC | 0.88
CCc1ccc(/C=C/c2cc(OC)c(OC)c(OC)c2)cc1 | 0.11
COc1ccc2c(ccc3cc(OC)c(OC)c(OC)c32)c1 | > 25
COc1ccc(/C=C/c2cc(OC)c(OC(C)=O)c(OC)c2)cc1 | 11.7
CCN(CC)CCOC(=O)/C(=C/c1cccc(OC)c1)c1cc(OC)c(OC)c(OC)c1 | > 25

Species on record: Bos taurus
Assay: Inhibition of tubulin polymerization
Assay type: functional
Settings: not given
Summary of the method: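 Bovine brain tubulin, purified to electrophoretic homogeneity, was preincubated at 37 °C with a range of compound concentrations and then chilled on ice. GTP was added and polymerization followed at 37 °C by turbidity at 350 nm. Extent was read at 20 min against two controls per experiment, and IC50 was determined graphically. Actives were run in ≥3 independent assays, inactives (IC50 > 40 μM) in ≥2.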

SMILES | IC50 [µM]
COC(=O)/C(=C/c1cccc(OC)c1)c1cc(OC)c(OC)c(OC)c1 | > 40
COc1cc(CCc2ccc(SC)cc2)cc(OC)c1OC | > 40
CCN(CC)CCOc1ccc(CCc2cc(OC)c(OC)c(OC)c2)cc1 | > 40
COc1ccc(/C=C\c2cc(OC)cc(OC)c2)cc1 [8Z-3,4',5-TRIMETHOXYSTILBENE] | 3.8
COC(=O)C(Cc1cc(OC)c(OC)c(OC)c1)c1ccc(OC)cc1 (configuration not stated) | > 40
COc1ccc2ccc3cc(OC)c(OC)c(OC)c3c2c1 | > 40
COC(=O)/C(=C/c1ccc(OC)cc1)c1cc(OC)c(OC)c(OC)c1 | > 40
COc1ccc(CCc2cc(OC)c(OC)c(OC)c2)cc1 | 7.9
COc1ccc(/C=C(/C(=O)O)c2cc(OC)c(OC)c(OC)c2)cc1 | > 40
COc1ccc2c(ccc3cc(OC)c(OC)c(OC)c32)c1 | > 40
CCN(CC)CCOC(=O)/C(=C/c1cccc(OC)c1)c1cc(OC)c(OC)c(OC)c1 | > 40

Other lines, results leading:

IC50 [µM] | SMILES
6 | CCCOc1ccc(/C=C\c2cc(OC)c(OC)c(OC)c2)cc1
> 40 | COc1cc(/C=C/c2ccc(C(C)(C)C)cc2)cc(OC)c1OC
7.4 | COc1ccc(C(=O)c2cc(OC)c(OC)c(OC)c2)cc1
> 40 | COc1cc(/C=C\c2ccc(C(C)(C)C)cc2)cc(OC)c1OC
> 40 | CCc1ccc(/C=C/c2cc(OC)c(OC)c(OC)c2)cc1
> 40 | COc1ccc(/C=C/c2cc(OC)c(OC(C)=O)c(OC)c2)cc1
